In the library only some 1.9% were active in any assay of this set; here they are far more common.
STEP inh = blocks human striatal-enriched tyrosine phosphatase. inhibition, % at 20 µM. hit rate 0.25% among 360,000. recombinant STEP, OMFP fluorogenic substrate, fluorescence. AID 588621. P54829;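 active = inhibition at 20 µM, scaled per plate between control wells, above about 37%, limit read from the data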;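 also: 0% = DMSO with enzyme and substrate and 100% = substrate only without enzyme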
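Material: STEP (striatal-enriched tyrosine phosphatase) enzyme, cell-free; Compound dosing: 20 µM single dose in 1% DMSO; Technique: fluorescence read at 480 nm ex / 540 nm em; Times: reaction 20 min, ambient temperature; Medium: 50 mM Bis-Tris pH 6.0 with 2.5 mM DTT and 0.005% Tween 20; Also added: OMFP at 25 µM.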
CSN inh = CSN deneddylation inhibition. Purified CSN, SCF-Nedd8-OG deneddylation, fluorescence polarization. inhibition, % at 12.5 µM. hit rate 0.38% among 360,000. AID 651999;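 active = pattern-corrected inhibition above about 35%, with an unprinted fluorescence ratio check between 0.5 and 1.5, limit read from the data, passing the limit was not always enough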;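 also: 0% = enzyme with substrate and 100% = substrate without enzyme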
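Assay system: purified human Csn5 enzyme expressed in HEK293T cells; measure: % inhibition; also added: SCFSkp2-Nedd8OG substrate at 10 nM final; technique: fluorescence polarization; times: reaction 90 min, room temperature; medium: Tris buffer pH 7.5, NaCl, DTT, Tween-20, trehalose, ovalbumin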
DNMT1 block = blocks human DNA methyltransferase DNMT1 | P26358 | DNMT1 molecular beacon, Hinp1I cleavage, fluorescence | inhibition (reported as % activation of signal), % at 10 µM | hit rate 0.83% among 360,000; in the data active = inhibition above about 50%
Scp1 inh = inhibitors of human Scp-1 phosphatase | AID 493091 | hit rate 0.88% among 340,000 | Recombinant Scp1, phosphopeptide, malachite green phosphate absorbance | inhibition, % at 20 µM;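 active = inhibition above about 50% at 20 µM, limit read from the data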;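 also: plate controls were DMSO wells with enzyme for no effect and wells lacking enzyme for full effect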
Target sequence (Q9GZU7 76-261 limits assumed): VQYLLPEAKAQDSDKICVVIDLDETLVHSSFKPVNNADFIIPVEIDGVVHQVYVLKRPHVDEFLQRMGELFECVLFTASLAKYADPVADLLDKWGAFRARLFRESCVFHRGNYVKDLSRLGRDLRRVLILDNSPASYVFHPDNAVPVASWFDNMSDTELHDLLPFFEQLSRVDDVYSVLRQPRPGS
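System: truncated SCP-1 phosphatase (76-261aa); medium: Tris acetate buffer pH 5.5 with MgCl2 and Tween-20; incubation: 45 min room-temperature reaction, 5 min colour, 30 min stabiliser; compound: single 20 µM dose, 1% DMSO; reagent: Phosphorylated 17-residue peptide substrate; read-out: % inhibition at 20 µM; technique: colorimetric free-phosphate detection, absorbance 630 nm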
SUMO1-SIM PPI = alters human SUMO1 binding to SIM partners | hit rate 0.33% among 360,000 | P63165 | AID 602429 | SUMO1 binding to a labelled peptide, TR-FRET, 1 h | inhibition, % at 20 µM; in the data active = inhibition above about 37%
Target sequence (P63165 whole entry, looked up): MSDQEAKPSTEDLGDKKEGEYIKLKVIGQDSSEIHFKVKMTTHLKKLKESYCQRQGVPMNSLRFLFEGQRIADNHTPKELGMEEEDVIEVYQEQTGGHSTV
LMPTP block = blocks human LMPTP phosphatase. P24666. recombinant LMPTP-A, OMFP fluorogenic substrate, fluorescence intensity. inhibition, % at 20 µM. hit rate 0.22% among 360,000;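 active = compounds that cut the enzyme signal by at least half of the control window in the single-dose screen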;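 also: plate controls were DMSO wells with enzyme plus substrate for no effect and substrate without enzyme for full effect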
Target sequence (P24666 whole entry, looked up): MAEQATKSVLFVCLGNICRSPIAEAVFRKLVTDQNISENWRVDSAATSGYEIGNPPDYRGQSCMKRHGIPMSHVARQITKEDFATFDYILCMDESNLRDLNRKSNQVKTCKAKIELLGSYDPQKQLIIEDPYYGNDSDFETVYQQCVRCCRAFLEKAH
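material = LMPTP-A | quantity = 0.625 nM enzyme | reagent = OMFP substrate, 400 µM final | buffer or medium = Bis-Tris pH 6.0, DTT, detergent | detection = endpoint fluorescence intensity from OMFP dephosphorylation | dosing = single 20 µM dose | read-out basis = % inhibition relative to no-enzyme and uninhibited control wells | control set = no-enzyme and uninhibited controls | timing = 50 min at room temperature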
STEP inh conf = STEP (human) phosphatase inhibition, single concentration confirmation; shares compounds with STEP inh; recombinant STEP, OMFP fluorogenic substrate, fluorescence; inhibition, % at 20 µM; hit rate 32% among 520; call rule not given here;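 also: 0% = enzyme with substrate plus DMSO and 100% = substrate without enzyme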
* = called active by the depositor; · = no result given.

SMILES | STEP inh | CSN inh | DNMT1 block | Scp1 inh | SUMO1-SIM PPI | LMPTP block | STEP inh conf
O=C(CSS(=O)(=O)O)N1CCN(C(=O)c2ccoc2)CC1 | 77* | 4 | -1 | 9 | 2 | -1 | 14
COCCC(=O)N1CCC(Oc2ccc(C(=O)NCCc3ccccn3)cc2)CC1 | 0 | -1 | 0 | 3 | 1 | -1 | ·
COc1ccc(Br)cc1/C=C/C(=O)NC(=S)Nc1ccc(Cl)c(C(=O)O)c1 | 62* | 12 | 1 | 8 | 18 | 2 | 8
COc1ccc(S(=O)(=O)N2CCCC(C(=O)NCc3ccco3)C2)cc1Cl (stereo not drawn) | 0 | -1 | -1 | -1 | 4 | -1 | ·
O=C1CS/C(=N/N=C/c2ccco2)N1Cc1ccc(F)cc1 | 1 | 0 | -3 | -2 | -7 | 0 | ·
COc1ccnc(CSC(N)=Nc2ccccc2OC)c1 | 35* | 2 | 1 | -2 | -2 | 1 | 3
O=C(NCC1CCCO1)c1cc(-c2ccncc2)nc2ccccc12 (stereo not drawn) | 1 | -3 | 1 | 4 | -14 | 0 | ·
Cc1ccc(Cl)c(N/C=C/C(=O)c2ccccc2)c1 | 3 | -1 | 1 | -5 | -11 | 5 | ·
Cc1ccc(C(=S)N2CCN(Cc3ccccc3)CC2)s1 | 78* | -4 | -2 | -8 | 1 | 2 | 42*
O=C(Cn1cncn1)c1ccccc1Br | -4 | -1 | 0 | -8 | 13 | -1 | ·
CC(=O)c1ccc(NCC(=O)N2CCN(S(=O)(=O)c3ccccc3)CC2)cc1 | 0 | -4 | 3 | -2 | 2 | 0 | ·
O=C(Cc1ccc(Cl)cc1)Nc1ccc(Br)cc1 | -2 | 5 | 1 | -4 | 0 | 1 | ·
COc1ccccc1N1CCN(C(=O)c2sc3nc(-c4ccc(F)cc4)cn3c2C)CC1 | -1 | 6 | 4 | -5 | 5 | 2 | ·
CCc1nnc(NC(=O)c2cc(-c3ccccn3)nc3ccccc23)s1 | -4 | -2 | 1 | -3 | 12 | 0 | ·
O=C(O)c1ccc(NC(=S)Nc2ccccc2)cc1 | 107* | 1 | 1 | 6 | 2 | -1 | 8
O=C(N/N=C/c1ccccn1)c1cc(-c2ccc(Cl)s2)[nH]n1 | 42* | 10 | 21 | 47 | 1 | 5 | 3
NS(=O)(=O)c1ccc(NC(=S)NCCc2ccccc2)cc1 | 52* | -2 | 2 | -21 | 0 | 0 | 38*
O=C(Cc1ccccc1)NNc1c2ccccc2nc2ccccc12 | -1 | -6 | 1 | -1 | -13 | 3 | ·
CC(=O)N1CCC(N(CCN2CCOCC2)C(=S)Nc2ccc(C)cc2)CC1 | 63* | -2 | 0 | -5 | 2 | -3 | 21*
O=S1OCCN1c1ccccc1 (stereo not drawn) | 42* | -2 | 1 | -2 | 1 | -1 | 31
COc1ccc(-c2csc(N3CCC(C(N)=O)(N4CCCCC4)CC3)n2)cc1 | 71* | 5 | 3 | -5 | -4 | 1 | -2
O=C(COC(=O)c1cncc(Br)c1)NC12CC3CC(CC(C3)C1)C2 | -2 | 2 | 2 | · | 2 | -1 | ·
Cc1ccc2nc(SCC(=O)Nc3ccc(C)c(Cl)c3)nc(=O)n2c1 | 2 | 3 | 1 | -4 | -2 | 0 | ·
CN1CCN(C(=O)c2ccc(S(=O)(=O)c3ccc(Br)cc3)cc2)CC1 | 0 | 3 | 0 | -12 | 0 | 1 | ·
Cn1cc(CC(=O)Nc2cccc(C#N)c2)c2ccccc21 | 46* | -2 | -2 | -16 | 1 | 1 | 30*
SMILES | STEP inh | CSN inh | DNMT1 block | Scp1 inh | SUMO1-SIM PPI | LMPTP block | STEP inh conf
NC(=O)C1CCCN(S(=O)(=O)c2ccc3ccccc3c2)C1 (stereo not drawn) | -1 | -5 | 2 | -5 | 0 | -1 | ·
CCCCNS(=O)(=O)c1cc(-c2nn(C)c(=O)c3ccccc23)ccc1C | 58* | 6 | 20 | 46 | -4 | 15 | 27
O=C(Nc1ccc(Nc2ccccc2)cc1)c1ccccc1F | -6 | 0 | -6 | 0 | 2 | 3 | ·
Cc1ccccc1N1CCN(C(=S)c2ccc(-c3cccc([N+](=O)[O-])c3)o2)CC1 | 44* | -8 | -3 | -2 | -9 | 3 | 26*
Cc1cc(C)cc(N=C2NC(=O)/C(=C/c3cccs3)S2)c1 | -1 | -1 | -2 | 20 | -7 | 2 | ·
COc1ccccc1NS(=O)(=O)c1ccc(NN=C2CCCCC2)c([N+](=O)[O-])c1 | 92* | -2 | -11 | -6 | -21 | 2 | 5
O=[N+]([O-])c1ccccc1N/N=C\c1ccccc1Cl | 2 | 2 | 2 | -8 | -3 | -1 | ·
COc1ccc(NC(=O)CN2C(=O)COc3ccc(C)cc32)c(OC)c1 | 72* | 4 | 4 | -7 | 2 | -1 | 0
CCOc1ccc2ccccc2c1C(=O)Nc1cc(=O)n(C)c(=O)n1C | -2 | 0 | -2 | -10 | -4 | -2 | ·
O=C(O)c1cccc(S(=O)(=O)NNc2ccccc2C(F)(F)F)c1 | 44* | 6 | 9 | 28 | 88* | 6 | 9
COc1ccccc1Cc1c(C2CCCCC2)nc2ccc(C)cn12 | 0 | 10 | -3 | · | 8 | 2 | ·
Cc1cccc(C)c1NC(=S)N(Cc1ccco1)C1CCN(C(C)C)CC1 | 46* | -10 | 2 | -5 | 3 | 1 | 8
COc1ccc(C(=O)Nc2ccc(/C(C)=N/NC(=O)c3ccncc3)cc2)cc1 | 82* | 6 | 22 | · | -6 | 54* | 19
NC(=S)N/N=C/c1cccc(O)c1O | 2 | -2 | 0 | -3 | 2 | 4 | ·
COc1cccc(C2CC3(CC(C)(C)NC(=S)N3)Oc3cc(O)ccc32)c1 (stereo not drawn) | 112* | -1 | 9 | -1 | 2 | 1 | -5
Cc1cc(C)c(NC(=S)N2CCC(N(C)CC3CCCO3)CC2)c(C)c1 (stereo not drawn) | 86* | 4 | 1 | -6 | 2 | -5 | 30
CCc1ccc(NC(=O)Cc2cn(C)c3ccccc23)cc1 | 44* | -2 | 0 | -6 | -1 | 5 | 48*
CC(C)Oc1ccc(OCCCN2CCCCCC2)cc1 | 53* | 5 | -1 | -6 | -5 | -1 | -16
CCOC(=O)C1=C(O)/C(=C/c2ccc(-c3ccccc3C(=O)O)o2)SC1=Nc1ccc(OC)cc1 | 6 | 35 | 24 | -5 | 11 | 7 | ·
CCCCOc1ccc(CCC(=O)N/N=C/c2ccco2)cc1 | 0 | 3 | 3 | -4 | -1 | 1 | ·
S=C(c1cn(CCOc2ccccc2)c2ccccc12)N1CCCC1 | 97* | 2 | -3 | 9 | -3 | 2 | 63*

Source: PubChem BioAssay (Sanford-Burnham Center for Chemical Genomics)
